Experimental data collected from several papers.
Each line is one published result; the experiments were not run side by side.
Target: Ephrin type-B receptor 1 (EPHB1, Homo sapiens, UniProt P54762)
Sequence (P54762 18-984, as in one of the studies): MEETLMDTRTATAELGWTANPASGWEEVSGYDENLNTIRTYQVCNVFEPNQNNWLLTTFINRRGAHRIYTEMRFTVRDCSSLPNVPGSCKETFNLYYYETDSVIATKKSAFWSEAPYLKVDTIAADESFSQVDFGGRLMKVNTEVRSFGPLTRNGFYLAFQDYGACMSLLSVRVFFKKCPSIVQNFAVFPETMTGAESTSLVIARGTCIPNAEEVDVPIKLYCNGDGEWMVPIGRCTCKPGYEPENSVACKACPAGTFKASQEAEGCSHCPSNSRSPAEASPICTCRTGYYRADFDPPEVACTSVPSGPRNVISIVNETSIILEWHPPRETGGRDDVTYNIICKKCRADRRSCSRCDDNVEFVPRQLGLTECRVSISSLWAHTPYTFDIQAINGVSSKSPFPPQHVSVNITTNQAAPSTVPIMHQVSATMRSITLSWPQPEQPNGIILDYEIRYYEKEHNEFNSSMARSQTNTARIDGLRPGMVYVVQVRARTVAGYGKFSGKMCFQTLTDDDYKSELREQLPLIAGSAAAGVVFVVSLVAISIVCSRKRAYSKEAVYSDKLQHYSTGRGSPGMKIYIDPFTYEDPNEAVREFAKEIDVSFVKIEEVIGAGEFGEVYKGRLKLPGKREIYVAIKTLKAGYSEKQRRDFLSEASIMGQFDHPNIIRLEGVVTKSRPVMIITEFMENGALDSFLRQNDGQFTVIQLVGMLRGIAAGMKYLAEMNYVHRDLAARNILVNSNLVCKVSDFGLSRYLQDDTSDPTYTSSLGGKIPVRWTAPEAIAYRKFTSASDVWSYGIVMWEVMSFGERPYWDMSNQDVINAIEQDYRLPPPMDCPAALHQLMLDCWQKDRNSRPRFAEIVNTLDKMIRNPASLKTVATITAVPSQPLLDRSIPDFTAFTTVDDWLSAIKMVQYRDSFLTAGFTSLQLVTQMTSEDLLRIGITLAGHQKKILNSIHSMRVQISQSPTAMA

Cc1cnn2ncc(-c3ccnc(N(C)C)n3)c2c1 — remaining binding (binding; 1 µM): 100%
CC(C)(O)c1cncc(-c2nc3ccc(F)cc3n2C2CC2)c1 — remaining binding (cell-free assay, competition with immobilised ligand; 1 µM): 100%
COc1cnc(Nc2cccc(S(N)(=O)=O)c2)nc1N1CCN(c2ccccc2)CC1 — remaining binding (binding, competition with immobilised ligand; 1 µM): 97%
CCN1CCN(Cc2ccc(C(=O)Nc3ccc(C)c(Oc4ccc5c(c4)CC(=O)N5)c3)cc2C(F)(F)F)CC1 — remaining binding (binding, competition with immobilised ligand; 1 µM): 100%
Nc1ncc2c(n1)-c1c([nH]c3ccc(C#CC4CC4)cc13)CCCC2 — remaining binding (binding, competition with immobilised ligand; 1 µM): 92%
CO[C@@H](C)c1c(Nc2ccc([C@H](N(C)C(=O)C3CCS(=O)(=O)CC3)C(F)(F)F)cc2)cnc2cc(Cl)nn12 — remaining binding (cell-free assay, competition with immobilised ligand; 1 µM): 86%
Cc1cnc(Nc2ccc(C(=O)N3CCC(N4CCCC4)CC3)cc2)nc1-c1cc2ccccc2s1 — remaining binding (binding, competition with immobilised ligand; 1 µM): 4.4%
O=c1nc(-c2ccccn2)sc2ccccc12 — remaining binding (cell-free assay, competition with immobilised ligand; 1 µM): 88%
C[C@@H](c1ccc(-n2cnc3c(N)ncnc32)cc1)N1CCc2nn(C)c(Cc3ccccc3)c2C1=O — remaining binding (binding, competition with immobilised ligand; 0.1 µM): 70%
C[C@@H]1CCN(c2nccc(-c3cnn4ncccc34)n2)C1 — remaining binding (binding; 1 µM): 97%
O=C(NCCCN1CCOCC1)c1ccc(Nc2nccc(-c3cc4ccccc4s3)n2)cc1 — remaining binding (binding, competition with immobilised ligand; 1 µM): 77%
CC1CCCN1c1nccc(-c2cnn3ncccc23)n1 (stereo not drawn) — remaining binding (binding; 1 µM): 100%
N#CC1(c2ccccn2)CCN(Cc2cc(C(=O)N3CCCC3)c(=O)n3ccccc23)CC1 — remaining binding (cell-free assay, competition with immobilised ligand; 1 µM): 91%
N[C@H]1CCN(c2nccc(-c3cnn4ncccc34)n2)C1 — remaining binding (binding; 1 µM): 100%
O=C(Nc1c[nH]nc1C(=O)NC1CCNCC1)c1cc(F)cc(F)c1 — remaining binding (binding, competition with immobilised ligand; 1 µM): 100%
c1ccc(N2CCN(Cc3nc4ccccc4[nH]3)CC2)nc1 — remaining binding (cell-free assay, competition with immobilised ligand; 1 µM): 100%
COc1cnc(Nc2cccc(S(N)(=O)=O)c2)nc1N1CCN(c2ccccc2)C(=O)C1 — remaining binding (binding, competition with immobilised ligand; 1 µM): 100%
CN(C)c1ncc(F)c(-c2cnn3ncccc23)n1 — remaining binding (binding; 1 µM): 100%
FC(F)(F)Oc1cccc(-c2cnc3ccc(-c4ccncc4)nn23)c1 — remaining binding (cell-free assay, competition with immobilised ligand; 5 µM): 82%
O=C(NCCCN1CCOCC1)c1ccc(Nc2ncc(Cl)c(-c3ccc(Cl)s3)n2)cc1 — remaining binding (binding, competition with immobilised ligand; 1 µM): 58%
Cc1cc(NC(=O)c2cccc(S(F)(F)(F)(F)F)c2)cc(-n2ccn3nc(-c4cccnc4)cc23)c1 — remaining binding (cell-free assay, competition with immobilised ligand; 1 µM): 100%
